Apaf1 activ: human Apaf-1 activation | O14727 | Apaf-1 apoptosome caspase-3 activation, DEVD-Rh110 fluorescence; stronger effect = lower value | activity change, negative = activation, % at 20 µM | actives 0.31% (n = 330,000);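 active = activity change at or below -40% at 20 µM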
Target sequence (O14727 whole entry, looked up): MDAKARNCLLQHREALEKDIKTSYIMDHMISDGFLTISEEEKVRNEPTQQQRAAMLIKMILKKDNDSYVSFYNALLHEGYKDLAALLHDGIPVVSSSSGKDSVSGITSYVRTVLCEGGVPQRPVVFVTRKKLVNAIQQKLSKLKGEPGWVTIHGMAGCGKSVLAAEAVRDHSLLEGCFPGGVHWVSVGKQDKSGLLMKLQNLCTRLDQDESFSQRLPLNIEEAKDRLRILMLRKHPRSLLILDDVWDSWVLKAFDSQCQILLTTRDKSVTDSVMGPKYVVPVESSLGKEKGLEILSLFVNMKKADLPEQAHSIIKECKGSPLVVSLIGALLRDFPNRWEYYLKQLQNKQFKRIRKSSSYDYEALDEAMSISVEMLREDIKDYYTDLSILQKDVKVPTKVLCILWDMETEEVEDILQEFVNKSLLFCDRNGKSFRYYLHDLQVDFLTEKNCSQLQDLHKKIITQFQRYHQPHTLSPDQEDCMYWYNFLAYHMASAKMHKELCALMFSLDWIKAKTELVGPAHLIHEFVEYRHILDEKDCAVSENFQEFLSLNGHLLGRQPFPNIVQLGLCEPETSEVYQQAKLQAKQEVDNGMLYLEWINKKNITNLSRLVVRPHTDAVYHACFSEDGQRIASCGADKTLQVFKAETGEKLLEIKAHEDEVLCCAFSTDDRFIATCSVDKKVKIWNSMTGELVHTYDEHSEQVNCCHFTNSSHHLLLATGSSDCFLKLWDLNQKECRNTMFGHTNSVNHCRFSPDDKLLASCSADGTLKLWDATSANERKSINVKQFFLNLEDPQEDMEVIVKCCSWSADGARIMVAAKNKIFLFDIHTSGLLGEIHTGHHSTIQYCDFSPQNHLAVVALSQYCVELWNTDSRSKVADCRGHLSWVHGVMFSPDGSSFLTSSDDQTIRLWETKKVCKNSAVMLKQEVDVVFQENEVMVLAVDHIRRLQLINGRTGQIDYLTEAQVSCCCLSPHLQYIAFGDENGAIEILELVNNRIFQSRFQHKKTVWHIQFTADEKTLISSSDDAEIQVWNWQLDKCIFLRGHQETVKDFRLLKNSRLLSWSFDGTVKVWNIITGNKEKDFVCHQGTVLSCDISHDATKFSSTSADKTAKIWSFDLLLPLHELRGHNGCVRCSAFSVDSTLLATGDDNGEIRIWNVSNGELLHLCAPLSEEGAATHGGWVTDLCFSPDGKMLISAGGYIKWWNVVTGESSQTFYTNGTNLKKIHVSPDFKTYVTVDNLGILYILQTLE
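Schedule: 30 min preincubation, 50 min reaction, room temperature / System: biochemical Apaf-1 apoptosome reconstitution / Medium: 20 mM HEPES pH 7.5 with CHAPS, BSA / Evaluation: Caspase-3 cleavage activity downstream of Apaf-1 activation / Detection: Caspase-3-released Rh110 fluorescence, 540 nm emission, 480 nm excitation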
Rh110 interf act: Rh110 signal interference in Apaf-1 activator counter-screen. fluorescence interference (activity change), % at 20 µM, hits read low. 980 tested, under 10 active. shares compounds with Apaf1 activ. Rh110 fluorescence interference, quenched caspase reaction, Ex480/Em540;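 active = mean activity change at or below -40% when tested at 20 µM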
Apaf-1 act conf2: confirmation of human Apaf-1 activators; AID 504617; actives 5% (n = 980); shares compounds with Apaf1 activ; activity change, negative = activation, % at 20 µM; reconstituted apoptosome caspase-3 activity, DEVD-Rh110 fluorescence; stronger effect = lower value;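 active = mean activity change at or below -40%, meaning activation of 40% or more, at 20 µM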
Apaf1 act interf: Apaf-1 activator counter-screen fluorescence artifact; shares compounds with Apaf1 activ; fluorescence interference counterscreen, Apaf-1 activator assay; EC50, µM; 55 tested, under 10 active; AID 588592; call rule not given here
* marks the source's active call; other numbers are inactive results. Only a sample is shown.

CN(C)CCCNc1cc(O)c2ncccc2c1 was read as Apaf1 activ 77.5.
Screening C[C@@H]1CN([C@@H](C)CO)C(=O)c2cc(NC(=O)Nc3ccc(F)cc3)ccc2O[C@@H]1CN(C)Cc1ccc(Oc2ccccc2)cc1 returned Apaf1 activ 41.8.
Cc1ccc(S(=O)(=O)N(C)C)cc1NC(=O)CSc1nc2ncc(Cl)cc2[nH]1 was read as Apaf1 activ -110.6*, Rh110 interf act 2.7 and Apaf-1 act conf2 19.0.
For COc1cc(/C=C/C(=O)OCC(=O)Nc2cc(C)c(C)cc2[N+](=O)[O-])ccc1O the results were Apaf1 activ -70.6*, Rh110 interf act -3.1 and Apaf-1 act conf2 -27.1.
For Cc1ccc(Sc2ncccc2C(=O)NCc2cc([N+](=O)[O-])ccc2O)c(C)c1 the results were Apaf1 activ -47.8*, Rh110 interf act -6.4 and Apaf-1 act conf2 11.6.
COc1cc2oc3ccccc3c2cc1N(CC(=O)N1CCCCC1)S(=O)(=O)c1ccc(C)cc1 was read as Apaf1 activ -236.4*, Rh110 interf act -8.2 and Apaf-1 act conf2 15.6.
Screening COC(=O)CCC(=O)OC1(C)C(=O)C2=CN(CC3CC3)C(c3ccc(OC)cc3)=CC2=C(Br)C1=O (stereo unspecified) returned Apaf1 activ 66.3.
For COc1ccc(C(=O)Nc2ccc3c(c2)C(=O)c2ccccc2C3=O)cc1OC the results were Apaf1 activ -507.3*, Rh110 interf act 5.4, Apaf-1 act conf2 5.6 and Apaf1 act interf >100.
CCN1CCN(c2cc(N3CCN(C(=O)c4ccco4)CC3)c3c4c(onc24)-c2ccccc2C3=O)CC1 was read as Apaf1 activ 41.8.
Screening O=C(CCS(=O)(=O)c1ccc(Br)cc1)NCc1ccc(F)cc1 returned Apaf1 activ -99.1*.
Screening COCCn1c(N)c(C(=O)OCc2ccccc2)c2nc3ccccc3nc21 returned Apaf1 activ 94.5.
For COc1ccc(C(=O)N(Cc2ccccc2)c2cccc(C)c2)cc1S(=O)(=O)N1CCOCC1 the results were Apaf1 activ 45.2.
COc1cc(-c2ccc(Nc3ccccc3C(=O)O)c(OC)c2)ccc1Nc1ccccc1C(=O)O was read as Apaf1 activ 47.8.
Screening Cn1c(=O)c2[nH]c(=O)cnc2n(C)c1=S returned Apaf1 activ 56.3.
Screening CN[C@H]1CC[C@@H](c2ccc(Cl)c(Cl)c2)c2ccccc21 returned Apaf1 activ 50.0.
Screening O=[N+]([O-])c1ccc(N/N=C/c2ccc(O)c(O)c2O)c(S(=O)(=O)N2CCOCC2)c1 returned Apaf1 activ 62.7.
`CCSCCC(NC1=CC(=O)CC(C)(C)C1)C(=O)O` (stereo unspecified) gave Apaf1 activ 48.7.
Screening CCc1sc(NC(=O)CCC(=O)O)nc1-c1cc2ccccc2oc1=O returned Apaf1 activ -222.7*, Rh110 interf act 3.2 and Apaf-1 act conf2 3.5.
For C#CCOCCOCCOCCNc1nc(N2CCN(C(=O)CCCCCCCCCCNC(=O)[C@H](CCCCN)n3cc(CCCC(=O)O)nn3)CC2)nc(N2CCN(C(=O)CCCCCCCCCCNC(=O)[C@H](CCCN=C(N)N)n3cc(C[C@@H](C)CC)nn3)CC2)n1 the results were Apaf1 activ 76.2.
Screening Cc1nc2ccc3nc(NC(=O)c4ccc(S(=O)(=O)N5CCOCC5)cc4)sc3c2s1 returned Apaf1 activ -80.1*, Rh110 interf act -6.9 and Apaf-1 act conf2 -21.4.
Screening CCOC(=O)c1c(N)n(CCOC(=O)c2cccs2)c2nc3ccccc3nc12 returned Apaf1 activ 94.8.
For CC(C)N(C(=O)[C@H]1C[C@H](CC(=O)NCCCN(C)C)C(=O)N2CCc3c([nH]c4cc(-c5ccco5)ccc34)[C@]12C)C(C)C the results were Apaf1 activ 51.7.
`NS(=O)(=O)c1ccc(NC2=CC(=O)C(=O)c3ccccc32)cc1` gave Apaf1 activ 95.0.
Screening Cc1ccc(CN2C(=O)CCC2C(=O)NCC2CCCO2)cc1 (stereo unspecified) returned Apaf1 activ -88.4*, Rh110 interf act 4.1 and Apaf-1 act conf2 3.1.
`COc1ccccc1-n1c(N)c(C(=O)NCC2CCCO2)c2nc3ccccc3nc21` (stereo unspecified) gave Apaf1 activ 68.7.
Screening CN1/C(=N\O)c2cccc3cccc1c23 returned Apaf1 activ 86.2.
`NC(=O)CSc1nc2scc(-c3ccc(Cl)cc3)c2c(=O)n1Cc1ccccc1` gave Apaf1 activ 46.9.
`CN(C)CCn1c2c(c(SCC(=O)Nc3ccc4c(c3)OCCO4)nc1=O)CCCC2` gave Apaf1 activ -62.2*, Rh110 interf act -6.1 and Apaf-1 act conf2 5.1.
Screening CNC(=S)NNC(=O)c1sccc1OCc1cccc(C(F)(F)F)c1 returned Apaf1 activ -189.5*, Rh110 interf act 12.0 and Apaf-1 act conf2 6.9.
Screening Cc1ccc(O)c(CNc2cccc3cccnc23)c1 returned Apaf1 activ 93.4.
C=CCn1c(N)c(C(=O)Nc2cccc(C)c2)c2nc3ccccc3nc21 was read as Apaf1 activ 47.5.
`O=C(/C=C/c1cc[n+](CC(=O)c2ccc3cccc4c3c2CC4)cc1)c1ccc2cccc3c2c1CC3` gave Apaf1 activ 58.5.
CCc1ccccc1NC(=O)COC(=O)c1cccs1 was read as Apaf1 activ -103.7*, Rh110 interf act 11.6 and Apaf-1 act conf2 8.9.
CC1=CC(C)(C)NC(=S)N1C(C)c1ccccc1 (stereo unspecified) was read as Apaf1 activ -56.1*, Rh110 interf act -1.4 and Apaf-1 act conf2 15.6.
For CCC(CO)Oc1cc(NCc2cccc(C(F)(F)F)c2)c2ncn(C(C)C)c2c1 (stereo unspecified) the results were Apaf1 activ 40.9.
`N[C@@H](Cc1cc(I)c(Oc2ccc(O)c(I)c2)c(I)c1)C(=O)O` gave Apaf1 activ 4.0.
C(=N\c1c(-c2ccccc2)nc2n1CCS2)/c1ccccc1 was read as Apaf1 activ 41.0.
`Cc1ccc2c(C)nc(Nc3nc(CSc4nc5ccccc5[nH]4)cc(=O)[nH]3)nc2c1` gave Apaf1 activ -71.4*, Rh110 interf act 4.3 and Apaf-1 act conf2 5.1.
Screening CCN(CC)C(=O)CSC(=Nc1ccccc1F)NC#N returned Apaf1 activ -52.2*, Rh110 interf act 17.8 and Apaf-1 act conf2 11.5.
For CC(C)Oc1ccc(N2CC(C(=O)Nc3ccc(N4CCOCC4)cc3)CC2=O)cc1 (stereo unspecified) the results were Apaf1 activ -106.6*, Rh110 interf act 8.2 and Apaf-1 act conf2 5.1.
`C[N+]1(C)CCC(=C2c3ccccc3CC(=O)c3sccc32)CC1` gave Apaf1 activ 57.3.
For O=C1c2ccccc2C(=O)C1c1ccc2ccccc2n1 the results were Apaf1 activ -333.6*, Rh110 interf act 5.5 and Apaf-1 act conf2 5.4.
Screening O=c1[nH]c(Nc2ccccc2Cl)cc2ccccc12 returned Apaf1 activ 98.1.
`CC1=NN(c2ccccc2)C(=O)/C1=C/c1cccs1` gave Apaf1 activ 89.9.
